Assay [1] concerns the target Muscarinic acetylcholine receptor M3 (Homo sapiens, UniProt P20309). Kind of assay: Displacement of [3H]N-methyl-scopolamine bromide from human recombinant muscarinic M3 receptor expressed in HEK293T cell membranes after 1 hr by liquid scintillation counting method. Format: cell-based, HEK-293T. (Loss of bound radioactivity is the signal in a displacement assay; it reports binding, not function.)

Assay [2] deals with T1, Muscarinic acetylcholine receptor M2 (Homo sapiens, UniProt P08172).
T1 sequence (P08172 whole entry): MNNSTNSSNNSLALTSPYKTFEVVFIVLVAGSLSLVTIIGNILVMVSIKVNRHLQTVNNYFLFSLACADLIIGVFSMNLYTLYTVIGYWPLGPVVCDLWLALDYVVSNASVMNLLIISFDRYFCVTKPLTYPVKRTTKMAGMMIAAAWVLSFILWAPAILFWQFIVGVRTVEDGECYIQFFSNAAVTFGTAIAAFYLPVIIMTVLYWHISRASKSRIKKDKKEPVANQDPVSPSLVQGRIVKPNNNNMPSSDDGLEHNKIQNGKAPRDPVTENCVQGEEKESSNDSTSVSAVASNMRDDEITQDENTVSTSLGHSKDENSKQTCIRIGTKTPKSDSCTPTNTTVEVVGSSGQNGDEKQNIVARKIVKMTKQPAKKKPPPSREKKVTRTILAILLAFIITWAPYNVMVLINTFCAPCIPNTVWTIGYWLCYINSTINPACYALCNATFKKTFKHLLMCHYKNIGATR
Nature of the assay: Agonist activity at human recombinant muscarinic M2 receptor co-expressed with Galphaqi5-HA in African green monkey COS7 cells assessed as IP accumulation after 2 hrs in presence of myo-[3H]inositol by liquid scintillation counting method. Format: functional.

Assay [3] has as its target T2, Muscarinic acetylcholine receptor M1 (Homo sapiens, UniProt P11229).
T2 sequence (P11229 whole entry): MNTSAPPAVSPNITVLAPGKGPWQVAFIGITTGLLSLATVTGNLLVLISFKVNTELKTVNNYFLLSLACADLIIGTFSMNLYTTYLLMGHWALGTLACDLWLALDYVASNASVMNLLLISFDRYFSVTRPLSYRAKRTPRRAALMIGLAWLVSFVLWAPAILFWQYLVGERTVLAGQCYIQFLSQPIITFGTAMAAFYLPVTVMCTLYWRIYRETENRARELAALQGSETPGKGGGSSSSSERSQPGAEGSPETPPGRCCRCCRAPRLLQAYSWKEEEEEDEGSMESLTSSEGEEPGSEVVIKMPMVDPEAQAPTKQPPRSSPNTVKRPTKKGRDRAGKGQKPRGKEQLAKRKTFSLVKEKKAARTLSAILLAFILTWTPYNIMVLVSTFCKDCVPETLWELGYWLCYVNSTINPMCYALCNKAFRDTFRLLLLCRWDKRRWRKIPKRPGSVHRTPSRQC
Nature of the assay: Displacement of [3H]N-methyl-scopolamine bromide from human recombinant muscarinic M1 receptor expressed in HEK293T cell membranes after 1 hr by liquid scintillation counting method. Format: cell-based, HEK-293T.

The target in assay [4] is T1, Muscarinic acetylcholine receptor M2. Nature of the assay: Displacement of [3H]N-methyl-scopolamine bromide from human recombinant muscarinic M2 receptor expressed in HEK293T cell membranes after 1 hr by liquid scintillation counting method. Also noted: species or system HEK-293T.
For assay [5], the target named is T3, Muscarinic acetylcholine receptor M2 (Homo sapiens) (UniProt P08172).
T3 sequence (whole entry): T1 sequence (P08172 whole entry)
Nature of the assay: Agonist activity at human recombinant muscarinic M2 receptor co-expressed with Galphaqi5-HA in African green monkey COS7 cells assessed as IP accumulation after 2 hrs in presence of myo-[3H]inositol by liquid scintillation counting method relative to carbachol. The class given is functional.

The target in assay [6] is Neuronal acetylcholine receptor; alpha4/beta2 (Homo sapiens, UniProt P17787+P43681). Kind of assay: Displacement of [3H]cytisine from alpha4beta2 nAChR expressed in human recombinant SH-SY5Y cell membranes after 120 mins.
Assay [7] addresses T3, Muscarinic acetylcholine receptor M2 (Homo sapiens). Kind of assay: Agonist activity at human recombinant muscarinic M2 receptor co-expressed with Galphaqi5-HA in African green monkey COS7 cells assessed as IP accumulation at 100 uM after 2 hrs in presence of myo-[3H]inositol by liquid scintillation counting method relative to carbachol. Format: functional.
Assay [8] shares this target. Kind of assay: Agonist activity at Gi/o coupled recombinant human M2 mAChR expressed in CHO-FlpIn cells assessed as IP-one accumulation after 40 mins by HTRF assay. The class given is cell-based. The method, boiled down: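 Stably transfected CHO-FlpIn whole cells, 20000/well, grown overnight at 37 °C with 5% CO2. Cells were washed with PBS, then held 60 min at 37 °C in HEPES stimulation buffer with 50 mM LiCl, pH 7.4. ACh or test ligand was added and incubated 40 min.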

The values that follow come from ChEMBL document CHEMBL4024758, “Structure-Based Design and Discovery of New M2 Receptor Agonists” (J Med Chem, 2017).

As a reminder, the Ki is the equilibrium dissociation constant of an inhibitor or competing ligand from its target. Usually EC50 stands for the concentration needed to bring the measured effect to its halfway point. Broadly, the Emax is the maximal effect, on the per cent scale that the assay sets.

Calls of active or inactive are those of the source. The rule behind the calls is not given here.

Sequence of Muscarinic acetylcholine receptor M3 (P20309 whole entry): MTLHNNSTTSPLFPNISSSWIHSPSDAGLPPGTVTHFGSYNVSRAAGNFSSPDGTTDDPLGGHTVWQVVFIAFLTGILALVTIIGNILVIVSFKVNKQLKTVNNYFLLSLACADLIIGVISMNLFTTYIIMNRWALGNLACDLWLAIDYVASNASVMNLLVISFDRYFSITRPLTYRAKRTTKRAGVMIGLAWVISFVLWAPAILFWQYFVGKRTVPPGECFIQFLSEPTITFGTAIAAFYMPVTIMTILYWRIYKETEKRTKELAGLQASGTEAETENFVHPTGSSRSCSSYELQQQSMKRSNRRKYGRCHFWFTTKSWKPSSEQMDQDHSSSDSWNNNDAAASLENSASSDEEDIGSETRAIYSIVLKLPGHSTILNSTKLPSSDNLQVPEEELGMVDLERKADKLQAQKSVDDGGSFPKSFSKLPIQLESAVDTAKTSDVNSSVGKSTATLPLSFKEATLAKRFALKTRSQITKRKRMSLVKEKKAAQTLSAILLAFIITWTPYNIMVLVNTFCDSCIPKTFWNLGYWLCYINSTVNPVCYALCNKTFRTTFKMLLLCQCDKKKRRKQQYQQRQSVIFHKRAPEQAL
Sequence of Neuronal acetylcholine receptor; alpha4/beta2 (P17787 whole entry): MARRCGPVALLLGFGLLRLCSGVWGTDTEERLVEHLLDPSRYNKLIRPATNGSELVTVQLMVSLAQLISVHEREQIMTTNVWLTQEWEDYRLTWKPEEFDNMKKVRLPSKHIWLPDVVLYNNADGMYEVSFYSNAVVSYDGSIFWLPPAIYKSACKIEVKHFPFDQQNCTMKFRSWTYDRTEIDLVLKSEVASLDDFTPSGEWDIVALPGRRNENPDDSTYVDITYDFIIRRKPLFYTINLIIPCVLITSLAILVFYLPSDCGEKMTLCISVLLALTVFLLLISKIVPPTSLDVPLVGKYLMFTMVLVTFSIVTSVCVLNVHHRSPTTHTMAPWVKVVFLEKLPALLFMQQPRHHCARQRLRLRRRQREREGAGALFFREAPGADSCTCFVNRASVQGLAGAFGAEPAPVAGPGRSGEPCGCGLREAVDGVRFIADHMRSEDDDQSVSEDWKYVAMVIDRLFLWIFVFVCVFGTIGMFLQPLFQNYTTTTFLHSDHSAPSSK
Sequence of Neuronal acetylcholine receptor; alpha4/beta2 (P43681 whole entry): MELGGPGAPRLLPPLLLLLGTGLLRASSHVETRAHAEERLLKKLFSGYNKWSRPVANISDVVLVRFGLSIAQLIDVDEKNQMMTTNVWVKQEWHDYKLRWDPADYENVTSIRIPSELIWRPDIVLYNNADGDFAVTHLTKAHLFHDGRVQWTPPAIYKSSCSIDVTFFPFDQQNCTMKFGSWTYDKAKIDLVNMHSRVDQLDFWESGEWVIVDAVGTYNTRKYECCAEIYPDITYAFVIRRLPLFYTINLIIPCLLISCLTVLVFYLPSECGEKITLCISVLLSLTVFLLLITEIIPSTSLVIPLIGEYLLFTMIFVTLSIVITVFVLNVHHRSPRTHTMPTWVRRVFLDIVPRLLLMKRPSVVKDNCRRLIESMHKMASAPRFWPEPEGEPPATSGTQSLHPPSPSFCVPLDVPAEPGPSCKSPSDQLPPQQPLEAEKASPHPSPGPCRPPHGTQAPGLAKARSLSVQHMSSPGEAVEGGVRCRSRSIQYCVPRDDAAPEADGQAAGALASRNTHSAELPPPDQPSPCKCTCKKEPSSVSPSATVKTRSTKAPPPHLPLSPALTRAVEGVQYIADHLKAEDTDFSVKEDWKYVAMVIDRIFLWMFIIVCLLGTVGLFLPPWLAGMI

With `COc1ccc(F)c(CC[N+](C)(C)C)c1`, the figures for the inhibition constant Ki in assay [1], in assay [3] and in assay [4] were 14 µM, 7.1 µM and 0.98 µM, respectively. Besides, in assay [2], the EC50 is 23 µM. For the same compound, the Emax in assay [5] turned out to be 44%.

Consider `COc1cccc(C#CC[N+](C)(C)C)c1`, for which the inhibition constant (Ki) came out at 20 µM in assay [1], 20 µM in assay [3] and 50 µM in assay [4].

Consider `c1cncc(COCC2CCNC2)c1` (centres undefined), for which the inhibitory constant (Ki) was 36 µM in assay [1], 18 µM in assay [3], 11 µM in assay [4] and 0.2 µM in assay [6]. The EC50 in assay [2] was found to be 29 µM. Besides, the Emax in assay [5] stood at 74%.

As to `COc1ccccc1CC[N+](C)(C)C`, the Ki stood at 4.7 µM in assay [1], 4.9 µM in assay [3] and 5.7 µM in assay [4]. The half-maximal effective concentration (EC50) in assay [2] came to 9.1 µM. In addition, the Emax in assay [5] is 21%.

Turning to `COc1ccccc1C[N+](C)(C)C`, the Ki is more than 50 µM in assay [1], 26 µM in assay [3] and more than 50 µM in assay [4]. Also, in assay [2], the EC50 was 18 µM. The Emax in assay [5] is 51%.

In the case of `COc1cccc2c1CCC(C[N+](C)(C)C)C2` (centres undefined), the figures for the Ki in assay [1], in assay [3] and in assay [4] were 25 µM, 17 µM and 14 µM, respectively.

Take `COc1cccc(C2CC2C[N+](C)(C)C)c1` (centres undefined): the inhibition constant (Ki) in assay [1] turned out to be 8.7 µM; in assay [3], 7.3 µM; in assay [4], 15 µM.

Consider `C[N+](C)(C)CCc1cccc(Cl)c1`, for which the inhibition constant (Ki) worked out at 5.8 µM in assay [1], 4.5 µM in assay [3] and 4.8 µM in assay [4]. Further, the Emax in assay [7] is less than 10%.

With `C[N+](C)(C)C1CCc2ccc3ccoc3c2C1` (centres undefined), the inhibition constant (Ki) in assay [1] was 0.69 µM; in assay [3], 0.38 µM; in assay [4], 0.79 µM. In assay [2], the EC50 came out at 2.3 µM. Besides, in assay [5], the Emax is -8.3%.

For the compound `COc1cccc(/C=C/C[N+](C)(C)C)c1`, the inhibitory constant (Ki) in assay [1] was found to be 21 µM; in assay [3], 16 µM; in assay [4], 22 µM.

For `C[N+](C)(C)CC#CCOC1=NOCC1`, the Ki in assay [1] came to 0.55 µM; in assay [3], 0.35 µM; in assay [4], 0.0049 µM. Moreover, the EC50 in assay [2] was 0.00028 µM. The Emax in assay [5] was determined as 125%.

On to `COc1cccc2c1CC[N+](C)(C)C2`, for which the Ki in assay [1] turned out to be 24 µM; in assay [3], 14 µM; in assay [4], 26 µM.

Regarding `COc1cccc(C(=O)C[N+](C)(C)C)c1`, the Ki in assay [1] came to 0.21 µM; in assay [3] it was 0.17 µM; in assay [4], 2.4 µM. The Emax in assay [7] is less than 10%.

In the case of `C[N+](C)(C)CCCc1ccc2ccoc2c1`, the Ki in assay [1] came to 0.14 µM; in assay [3], 0.063 µM; in assay [4], 0.23 µM. Also, the concentration for a half-maximal effect (EC50) in assay [2] stood at 0.027 µM. Further, the Emax in assay [5] came out at 12%.

`C[N+](C)(C)CCc1cccc(O)c1`: the values for the Ki in assay [1], in assay [3] and in assay [4] were 13 µM, 20 µM and 14 µM, respectively. Besides, the EC50 in assay [2] was 10 µM. Further, the Emax in assay [5] was 44%.

Consider `COc1cccc(C(O)C[N+](C)(C)C)c1` (centres undefined), for which the Ki in assay [1] came out at 12 µM; in assay [3], 13 µM; in assay [4] it was 29 µM. For the same compound, the Emax in assay [7] is less than 10%.

In the case of `COc1cccc2c1CC([N+](C)(C)C)CC2` (centres undefined), the Ki amounted to 2 µM in assay [1], 1 µM in assay [3] and 0.93 µM in assay [4].

Turning to `COc1cccc2c1CC(N(C)C)CC2` (centres undefined), the Ki in assay [1] is 0.83 µM; in assay [3] it was 2 µM; in assay [4], 1.2 µM.

Take `COc1cccc2c1CC(C[N+](C)(C)C)CC2` (centres undefined): the inhibition constant (Ki) amounted to 3.9 µM in assay [1], 1.8 µM in assay [3] and 1.3 µM in assay [4].

In the case of `C[N+](C)(C)C1CCc2cccc(O)c2C1` (centres undefined), the inhibition constant Ki came to 16 µM in assay [1], 2.9 µM in assay [3] and 4.2 µM in assay [4].

Take `CN1CCC(COCc2cccnc2)C1` (centres undefined): the Ki in assay [1] was determined as 75 µM; in assay [3] it was 38 µM; in assay [4] it was 39 µM. In assay [2], the EC50 was more than 100 µM. For the same compound, the Emax in assay [7] is 38%.

Consider `C[N+]1(C)CCC(OCc2nccs2)C1` (centres undefined), for which the Ki came out at 12 µM in assay [1], 6.1 µM in assay [3] and 10 µM in assay [4]. Moreover, the EC50 in assay [2] stood at 10 µM. Further, the Emax in assay [5] was 28%.

As to `COc1cccc2c1C[N+](C)(C)CC2`, the inhibition constant Ki in assay [1] came out at 5.8 µM; in assay [3], 17 µM; in assay [4], 6.3 µM.

Regarding `CN(C)C1CCc2cccc(O)c2C1` (centres undefined), the Ki in assay [1] was 28 µM; in assay [3] it was more than 50 µM; in assay [4] it was more than 50 µM.

For the compound `C[N+](C)(C)CCc1ccc2ccoc2c1`, the Ki in assay [1] came out at 0.041 µM; in assay [3], 0.023 µM; in assay [4] it was 0.14 µM. Further, the 50% effective concentration (EC50) in assay [2] is 0.22 µM. The Emax in assay [5] was -14%.

With `COc1cccc2c1CCC([N+](C)(C)C)C2` (centres undefined), the inhibitory constant (Ki) worked out at 4 µM in assay [1], 2.5 µM in assay [3] and 4.4 µM in assay [4].

On to `c1csc(COC2CCNC2)n1` (centres undefined), for which the values for the Ki in assay [1], in assay [3] and in assay [4] were 4.1 µM, 4.2 µM and 6 µM, respectively. Moreover, the 50% effective concentration (EC50) in assay [2] was determined as 9.9 µM. Also, the Emax in assay [5] is 74%.

As for `c1cncc(COC2CCCNC2)c1` (centres undefined), the inhibitory constant (Ki) in assay [1] turned out to be 10 µM; in assay [3], 10 µM; in assay [4] it was 17 µM; in assay [6], 0.0016 µM. Moreover, the EC50 in assay [2] was determined as 13 µM. Further, the Emax in assay [5] worked out at 60%.

Regarding `CNCCc1cccc(OC)c1`, the Ki in assay [1] was 0.78 µM; in assay [3], 0.74 µM; in assay [4], 1 µM. Moreover, the EC50 in assay [2] was found to be 8.2 µM. For the same compound, the Emax in assay [5] is -12%.

In the case of `CN1CCCC(OCc2cccnc2)C1` (centres undefined), the values for the inhibition constant (Ki) in assay [1], in assay [3] and in assay [4] were 42 µM, 20 µM and 46 µM, respectively. Moreover, in assay [2], the EC50 is 50 µM. The Emax in assay [5] came to 33%.

Take `C[N+](C)(C)CCc1cccc(OC(F)(F)F)c1`: the inhibition constant Ki came to 11 µM in assay [1], 7.8 µM in assay [3] and 9.2 µM in assay [4]. Further, the Emax in assay [7] was less than 10%.

As for `CCOc1cccc(CC[N+](C)(C)C)c1`, the Ki came out at 43 µM in assay [1], 42 µM in assay [3] and 27 µM in assay [4]. Further, the Emax in assay [7] is 40%.

Regarding `CC(=O)OCC[N+](C)(C)C`, in assay [8], the outcome was inactive.
